Data: ChEMBL document CHEMBL4354879, “Bioisosteric Discovery of NPA101.3, a Second-Generation RET/VEGFR2 Inhibitor Optimized for Single-Agent Polypharmacology” (J Med Chem, 2020)
Calls of active or inactive are those of the source. The calls are words filed in the database; no cut-off is given here.

Tests used:
[1] = Inhibition of NCOA4/RET […] (unknown origin) expressed in mouse BAF3 cells assessed as reduction in cell proliferation supplemented with fresh medium containing compound for every 2 to 3 days and measured daily; format: cell-based
[2] = system: Proto-oncogene tyrosine-protein kinase receptor Ret (Homo sapiens), P07949 [A883F]; experiment: Inhibition of RET isoform 9 A883F mutant (unknown origin) expressed in rat Rat1 assessed as reduction in RET phosphorylation at Y1062 residue at 1 to 100 nM measured after 2 hrs by Western blot analysis; format: cell-based
Method in brief: (§1)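 Serum-starved RAT1 (RET point mutants) or NIH3T3 (RET rearrangements) cells expressing short RET-9 isoform, treated 2 h; 50 μg total lysate immunoblotted with anti-phospho-Y1062 and anti-phospho-Y905 RET antibodies, normalized to total RET; ECL detection. Compound from 50 mM DMSO stock diluted in growth medium.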

[3] = system: Proto-oncogene tyrosine-protein kinase receptor Ret (Homo sapiens), P07949 [V804L]; experiment: Inhibition of RET isoform 9 V804L mutant (unknown origin) expressed in rat Rat1 assessed as reduction in RET phosphorylation at Y1062 residue at 1 to 100 nM measured after 2 hrs by Western blot analysis; format: cell-based; method in brief: as §1
Chain of Proto-oncogene tyrosine-protein kinase receptor Ret (Homo sapiens), P07949 [V804L] (P07949 whole entry V804L, the tested form may be a part, canonical isoform): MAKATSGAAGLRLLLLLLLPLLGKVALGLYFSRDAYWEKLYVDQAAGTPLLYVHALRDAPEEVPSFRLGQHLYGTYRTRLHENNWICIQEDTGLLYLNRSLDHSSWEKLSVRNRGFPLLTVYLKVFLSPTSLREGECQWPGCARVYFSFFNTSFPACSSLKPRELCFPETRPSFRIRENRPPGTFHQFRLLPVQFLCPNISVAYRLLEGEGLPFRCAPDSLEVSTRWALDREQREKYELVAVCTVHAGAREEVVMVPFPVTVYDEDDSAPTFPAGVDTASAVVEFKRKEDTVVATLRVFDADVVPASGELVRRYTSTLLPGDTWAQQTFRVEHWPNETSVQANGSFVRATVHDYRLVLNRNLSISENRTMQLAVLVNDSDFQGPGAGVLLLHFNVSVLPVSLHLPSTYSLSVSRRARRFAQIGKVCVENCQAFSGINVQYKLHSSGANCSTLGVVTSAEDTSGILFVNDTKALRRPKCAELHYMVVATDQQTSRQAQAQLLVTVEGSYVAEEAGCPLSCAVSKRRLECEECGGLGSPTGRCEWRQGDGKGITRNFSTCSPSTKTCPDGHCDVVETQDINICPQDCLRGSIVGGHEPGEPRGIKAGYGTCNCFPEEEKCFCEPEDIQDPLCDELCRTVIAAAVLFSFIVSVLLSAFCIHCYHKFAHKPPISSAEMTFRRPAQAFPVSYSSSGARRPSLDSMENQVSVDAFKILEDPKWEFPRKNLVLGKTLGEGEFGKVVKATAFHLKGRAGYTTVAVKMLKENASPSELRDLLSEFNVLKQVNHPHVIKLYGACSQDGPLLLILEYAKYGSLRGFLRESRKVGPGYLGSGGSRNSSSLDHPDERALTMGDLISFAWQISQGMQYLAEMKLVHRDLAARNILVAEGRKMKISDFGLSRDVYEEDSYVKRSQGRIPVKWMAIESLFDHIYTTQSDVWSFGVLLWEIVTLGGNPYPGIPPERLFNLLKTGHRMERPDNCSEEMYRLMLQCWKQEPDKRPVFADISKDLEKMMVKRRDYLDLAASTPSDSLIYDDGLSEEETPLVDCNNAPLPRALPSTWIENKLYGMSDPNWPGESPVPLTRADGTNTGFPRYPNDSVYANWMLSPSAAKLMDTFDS

[4] = Toxicity in BALB/c nu/nu mouse assessed as change in blood urea nitrogen level at 10 mg/kg, po administered daily for 7 days; format: organism-based; conditions: in vivo, 168 h
Method in brief: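 Mice dosed orally with 10 mg/kg/day for 7 days; standard blood markers of organ damage measured.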

[5] = system: Proto-oncogene tyrosine-protein kinase receptor Ret (Homo sapiens), P07949 [C634R]; experiment: Inhibition of RET […] C634R mutant (unknown origin) expressed in mouse BAF3 cells assessed as reduction in RET phosphorylation at Y1062 residue at 0.3 to 30 nM measured after 2 hrs by Western blot analysis; format: cell-based
Chain of Proto-oncogene tyrosine-protein kinase receptor Ret (Homo sapiens), P07949 [C634R] (P07949 whole entry C634R, canonical isoform): as the sequence (P07949 whole entry V804L, the tested form may be a part, canonical isoform) above, with C634R, L804V counted along it
Method in brief: (§2)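 Ba/F3 cells stably expressing long-isoform RET-51 mutants (electroporation), cultured in RPMI/10% FCS without IL-3; RET phosphorylation read by Western blot with anti-phospho-Y905 and anti-phospho-Y1062 antibodies, ECL detection.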

[6] = biological target: T1, Coiled-coil domain-containing protein 6/Tyrosine-protein kinase receptor RET (Homo sapiens) (UniProt P07949+Q16204); experiment: Inhibition of CCDC6/RET in human TPC1 cells assessed as reduction in SHC phosphorylation at 0.3 to 30 nM measured after 2 hrs by Western blot analysis; format: cell-based
T1 sequence (P07949 29-1114 limits assumed): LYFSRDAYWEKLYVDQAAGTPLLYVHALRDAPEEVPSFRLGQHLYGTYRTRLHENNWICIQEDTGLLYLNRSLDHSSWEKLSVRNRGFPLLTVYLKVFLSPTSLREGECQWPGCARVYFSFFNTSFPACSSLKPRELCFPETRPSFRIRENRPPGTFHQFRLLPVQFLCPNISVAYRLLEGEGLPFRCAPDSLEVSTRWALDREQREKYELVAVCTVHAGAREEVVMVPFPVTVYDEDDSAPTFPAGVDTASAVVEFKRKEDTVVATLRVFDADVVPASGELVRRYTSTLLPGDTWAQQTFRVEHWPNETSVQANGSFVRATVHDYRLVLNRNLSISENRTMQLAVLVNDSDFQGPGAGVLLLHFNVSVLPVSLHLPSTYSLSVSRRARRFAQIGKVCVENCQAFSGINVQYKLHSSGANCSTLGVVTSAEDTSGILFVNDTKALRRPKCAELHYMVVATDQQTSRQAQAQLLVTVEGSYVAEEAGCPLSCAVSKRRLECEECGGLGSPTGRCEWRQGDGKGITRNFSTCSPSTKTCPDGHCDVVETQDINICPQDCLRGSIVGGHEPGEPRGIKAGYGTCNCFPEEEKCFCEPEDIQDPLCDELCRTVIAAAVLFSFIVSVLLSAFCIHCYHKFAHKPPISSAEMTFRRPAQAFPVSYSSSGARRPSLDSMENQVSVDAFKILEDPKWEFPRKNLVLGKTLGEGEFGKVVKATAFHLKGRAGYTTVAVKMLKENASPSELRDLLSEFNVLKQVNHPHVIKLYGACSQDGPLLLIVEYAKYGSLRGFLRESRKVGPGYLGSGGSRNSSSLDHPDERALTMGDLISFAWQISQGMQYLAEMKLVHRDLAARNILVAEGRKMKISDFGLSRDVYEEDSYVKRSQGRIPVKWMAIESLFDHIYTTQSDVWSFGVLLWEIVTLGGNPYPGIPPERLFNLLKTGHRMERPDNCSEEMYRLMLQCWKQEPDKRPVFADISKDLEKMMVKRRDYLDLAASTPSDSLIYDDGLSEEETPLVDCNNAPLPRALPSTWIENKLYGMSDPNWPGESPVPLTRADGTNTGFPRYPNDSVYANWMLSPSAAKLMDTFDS
T1 sequence (Q16204 2-474 partner limits assumed): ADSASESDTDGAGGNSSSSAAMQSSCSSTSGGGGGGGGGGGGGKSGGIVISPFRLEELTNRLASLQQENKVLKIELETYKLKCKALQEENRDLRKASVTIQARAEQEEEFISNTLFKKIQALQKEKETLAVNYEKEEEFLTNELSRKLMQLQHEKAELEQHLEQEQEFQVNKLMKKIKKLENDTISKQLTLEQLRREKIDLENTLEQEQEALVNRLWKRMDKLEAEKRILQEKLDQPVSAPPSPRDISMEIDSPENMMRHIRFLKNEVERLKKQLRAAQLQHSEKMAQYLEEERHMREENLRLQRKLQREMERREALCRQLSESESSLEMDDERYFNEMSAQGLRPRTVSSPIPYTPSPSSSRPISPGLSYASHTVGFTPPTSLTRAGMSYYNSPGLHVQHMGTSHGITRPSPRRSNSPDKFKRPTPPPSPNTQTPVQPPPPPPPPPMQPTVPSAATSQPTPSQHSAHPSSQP

Homo sapiens = species: Homo sapiens; experiment: Inhibition of NCOA4/RET isoform 9 (unknown origin) expressed in mouse NIH/3T3 cells assessed as reduction in RET phosphorylation at Y1062 residue at 1 to 100 nM measured after 2 hrs by Western blot analysis; format: cell-based; method in brief: as §1
[7] = biological target: Proto-oncogene tyrosine-protein kinase receptor Ret (Homo sapiens, UniProt P07949); experiment: Inhibition of recombinant human GST-tagged RET cytoplasmic domain (658 to 1114 residues) expressed in baculovirus expression system using 5'FAM-EPLYWSFPA as substrate preincubated for 60 mins followed by substrate addition by microfluidic assay
[8] = biological target: T2, SHC-transforming protein 1 (Homo sapiens) (UniProt P29353); experiment: Effect on SHC phosphorylation in RET deficient human Calu1 cells at 1 to 100 nM measured after 2 hrs by western blot analysis
T2 sequence (whole entry): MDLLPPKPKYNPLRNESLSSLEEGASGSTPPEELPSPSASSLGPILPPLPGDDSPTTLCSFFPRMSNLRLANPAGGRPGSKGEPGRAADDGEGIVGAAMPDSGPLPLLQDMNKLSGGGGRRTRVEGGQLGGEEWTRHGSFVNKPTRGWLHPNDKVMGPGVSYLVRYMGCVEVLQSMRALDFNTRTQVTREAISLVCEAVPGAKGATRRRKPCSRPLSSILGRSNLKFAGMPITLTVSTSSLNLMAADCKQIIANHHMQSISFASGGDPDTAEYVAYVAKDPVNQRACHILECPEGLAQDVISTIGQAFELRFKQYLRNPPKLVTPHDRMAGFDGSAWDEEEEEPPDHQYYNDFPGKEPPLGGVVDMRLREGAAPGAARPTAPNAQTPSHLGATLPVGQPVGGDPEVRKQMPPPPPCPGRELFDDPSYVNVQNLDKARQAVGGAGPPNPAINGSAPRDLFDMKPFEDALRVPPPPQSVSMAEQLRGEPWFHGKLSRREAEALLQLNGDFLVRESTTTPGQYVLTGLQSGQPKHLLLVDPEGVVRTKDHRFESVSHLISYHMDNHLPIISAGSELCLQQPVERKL

[9] = system: Proto-oncogene tyrosine-protein kinase receptor Ret (Homo sapiens), P07949 [M918T]; experiment: Inhibition of RET isoform 9 M918T mutant (unknown origin) expressed in rat Rat1 assessed as reduction in RET phosphorylation at Y905 residue at 1 to 100 nM measured after 2 hrs by Western blot analysis; format: cell-based; method in brief: as §1
Chain of Proto-oncogene tyrosine-protein kinase receptor Ret (Homo sapiens), P07949 [M918T] (P07949 whole entry M918T, the tested form may be a part, canonical isoform): as the sequence (P07949 whole entry V804L, the tested form may be a part, canonical isoform) above, with L804V, M918T counted along it

[10] = biological target: T1, Coiled-coil domain-containing protein 6/Tyrosine-protein kinase receptor RET (Homo sapiens); experiment: Inhibition of CCDC6/RET in human TPC1 cells assessed as reduction in RET phosphorylation at Y1062 residue at 0.3 to 30 nM measured after 2 hrs by Western blot analysis; format: cell-based
[11] = system: Proto-oncogene tyrosine-protein kinase receptor Ret (Homo sapiens), P07949 [V804L]; experiment: Inhibition of RET isoform 9 V804L mutant (unknown origin) expressed in rat Rat1 assessed as reduction in RET phosphorylation at Y905 residue at 1 to 100 nM measured after 2 hrs by Western blot analysis; format: cell-based; method in brief: as §1
[12] = biological target: T1, Coiled-coil domain-containing protein 6/Tyrosine-protein kinase receptor RET (Homo sapiens); experiment: Inhibition of CCDC6/RET in human LC2/ad cells assessed as reduction in RET phosphorylation at Y1062 residue at 0.3 to 30 nM measured after 2 hrs by Western blot analysis; format: cell-based
[13] = biological target: High affinity nerve growth factor receptor (Homo sapiens, UniProt P04629); experiment: Inhibition of recombinant human His-tagged TRKA cytoplasmic domain (441 to 796 residues) expressed in baculovirus expression system using peptide substrate preincubated for 60 mins followed by substrate addition by microfluidic assay
[14] = biological target: T1, Coiled-coil domain-containing protein 6/Tyrosine-protein kinase receptor RET (Homo sapiens); experiment: Inhibition of CCDC6/RET in human LC2/ad cells assessed as reduction in MAPK phosphorylation at 0.3 to 30 nM measured after 2 hrs by Western blot analysis; format: cell-based
[15] = biological target: Vascular endothelial growth factor receptor 2 (Homo sapiens, UniProt P35968); experiment: Inhibition of recombinant human His-tagged VEGFR2 cytoplasmic domain (789 to 1356 residues) expressed in baculovirus expression system using peptide substrate preincubated for 60 mins followed by substrate addition by microfluidic assay
[16] = system: Proto-oncogene tyrosine-protein kinase receptor Ret (Homo sapiens), P07949 [M918T]; experiment: Inhibition of RET […] M918T mutant (unknown origin) expressed in mouse BAF3 cells assessed as reduction in RET phosphorylation at Y905 residue at 0.3 to 30 nM measured after 2 hrs by Western blot analysis; format: cell-based; method in brief: as §2
[17] = system: Proto-oncogene tyrosine-protein kinase receptor Ret (Homo sapiens), P07949 [C634R]; experiment: Inhibition of RET isoform 9 C634R mutant (unknown origin) expressed in rat Rat1 assessed as reduction in RET phosphorylation at Y1062 residue at 0.3 nM measured after 2 hrs by Western blot analysis; format: cell-based
Method in brief: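 RAT1 fibroblasts expressing RET-9 C634R, serum-starved, treated 2 h with 0.1–10.0 nM; 50 μg lysate blotted for RET pY905 and pY1062, normalized to total RET; ECL detection.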

[18] = system: Proto-oncogene tyrosine-protein kinase receptor Ret (Homo sapiens), P07949 [M918T]; experiment: Inhibition of RET […] M918T mutant (unknown origin) expressed in mouse BAF3 cells assessed as reduction in RET phosphorylation at Y1062 residue at 0.3 to 30 nM measured after 2 hrs by Western blot analysis; format: cell-based; method in brief: as §2

With CC(C)(C)c1cc(NC(=O)Cc2ccc(-n3cnc4cc(-c5ccc(S(C)(=O)=O)cc5)ccc43)cc2)no1 the IC50 [1] was 3.1 nM, the inhibition [2] was “Active” and the inhibition [3] was “Active”. The Activity [4] was “Non-Toxic”, the inhibition [5] was “Active” and the inhibition [6] was “Active”. For the same compound, the inhibition (Homo sapiens) was “Active”, the IC50 [7] was 1 nM and the Activity [8] was “inactive”. The inhibition [9] was “Active”, the inhibition [10] was “Active” and the inhibition [11] was “Active”. The inhibition [12] was “Active”, the IC50 [13] was 32 nM and the inhibition [14] was “inactive”. For the same compound, the IC50 [15] was 3 nM, the inhibition [16] was “Active” and the inhibition [17] was “Active”. For the same compound, the inhibition [18] was “Active”.
